This is a sample that favours compounds with a hit; in the whole collection about 0.19% have one here.
GASC1 inh: inhibitors of GASC-1 (KDM4C) histone demethylase, primary screen, biochemical, single concentration HTS | Lysine-specific demethylase 4C (Homo sapiens), Q9H3R0 | GST-KDM4C 2-372, H3K9me3 peptide, LANCE TR-FRET | inhibition, % at 12.5 µM | 96,000 tested, 0.15% active | AID 720574, 2013;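 active = mean replicate inhibition above about 25%, with at least 55% of replicates also reaching it, limit read from the data, passing the limit was not always enough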
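Compound: one test concentration per compound; Material: GST-GASC-1 enzyme fragment 2-372; Amount: GASC-1 enzyme at 10 nM final in reaction; Also added: H3K9me3 peptide substrate, Fe(II), 2-oxoglutarate; Technique: LANCE TR-FRET; Times: 30 min demethylation and 1 h detection at room temperature.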
IDH1 R132H inh: inhibitors of IDH1 R132H reductase, primary screen, biochemical, plate reader, single point. Isocitrate dehydrogenase [NADP] cytoplasmic (Homo sapiens), O75874. diaphorase/resazurin fluorescence, 60 min. inhibition, % at 10 µM. 70,000 tested, 0.18% active. AID 624101, 2012; in the data active = inhibition above about 34%;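 also: 0% = DMSO and 100% = no enzyme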
Target sequence (O75874 whole entry R132H): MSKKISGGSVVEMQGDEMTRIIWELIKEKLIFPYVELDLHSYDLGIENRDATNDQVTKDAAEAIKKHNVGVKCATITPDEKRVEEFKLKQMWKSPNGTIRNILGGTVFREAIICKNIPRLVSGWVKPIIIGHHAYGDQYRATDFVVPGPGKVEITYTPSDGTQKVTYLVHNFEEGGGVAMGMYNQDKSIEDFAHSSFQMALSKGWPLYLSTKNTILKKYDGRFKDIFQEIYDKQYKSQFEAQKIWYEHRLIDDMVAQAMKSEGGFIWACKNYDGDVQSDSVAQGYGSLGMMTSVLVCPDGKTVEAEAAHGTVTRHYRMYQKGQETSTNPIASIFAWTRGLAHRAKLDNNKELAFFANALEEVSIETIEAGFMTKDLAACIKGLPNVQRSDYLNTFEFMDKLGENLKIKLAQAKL
* hit, by the source's call; ? = inconclusive; . = no result given; ! = not active in a repeat.

SMILES	GASC1 inh	IDH1 R132H inh
Cc1ccc(S(=O)(=O)N[C@@H]2CC[C@@H](CCNC(=O)C3CCCCC3)O[C@@H]2CO)cc1	0	0
Cc1cccc(NC(c2ccccc2[N+](=O)[O-])c2ccc3ccc(C)nc3c2O)n1 (centres undefined)	.	0
Cc1ccc(-c2nc3ncccc3o2)cc1NC(=O)COc1cc(Cl)c(Cl)cc1Cl	.	1
Cc1cc(C)nc(Nc2n[nH]c(CSc3nc4ccccc4s3)n2)n1	.	0
COc1ccc(OC)c(NC(=O)COc2cc(C)cc(C)c2C)c1	.	0
CCCNC(=O)C[C@H]1C[C@H]2c3cc(NC(=O)CN(C)C)ccc3O[C@H]2[C@@H](CO)O1	0	-1
CCC(=O)N[C@@H]1CC[C@H](CCn2cc(-c3cccc(OC)c3)nn2)O[C@H]1CO	0	0
CC(NS(=O)(=O)c1ccc(F)cc1)C(=O)Nc1ccc(C(N)=O)cc1 (centres undefined)	.	0
CN(C)c1ccc2c(c1)[C@@H]1C[C@H](CC(=O)N3CCCCC3)O[C@H](CO)[C@@H]1O2	46*	.
CC(C)NC(=O)N[C@@H]1CC[C@H](CCNC(=O)C2CCC2)O[C@@H]1CO	-2	0
O=S(=O)(N[C@@H]1CCCN(Cc2cccc(OCCO)c2)C1)c1cc(Cl)ccc1Cl	.	19
C/C=C/c1ccc2c(c1)O[C@@H](CN(C)CCC)[C@@H](C)CN([C@@H](C)CO)S2(=O)=O	0	-3
COC(=O)c1c(NC(=O)COc2ccccc2)sc(C)c1-c1ccccc1	.	0
O=C(CN1CCOCC1)NCC[C@@H]1CC[C@H](NC(=O)c2ccc3c(c2)OCO3)[C@H](CO)O1	-1	0
Cc1ccnc(NC(c2cccc(Cl)c2)c2ccc3ccc(C)nc3c2O)c1 (centres undefined)	.	0
O=C(CSc1ccc2ccccc2n1)Nc1ccnc2ccccc12	.	-1
CSc1cccc(NC(=O)CSc2ncn(-c3ccccc3)n2)c1	.	0
COC(=O)C[C@H]1C[C@H]2c3cc(N(C)C)ccc3O[C@H]2[C@@H](CO)O1	36*	-11
N#Cc1cccc(-c2ccc(C3[C@H]4CNC[C@@H]3N4S(=O)(=O)c3ccc(F)cc3)cc2)c1 (some centres undefined)	35*!	.
CC(C)NC(=O)N[C@H]1CC[C@H](CCNC(=O)C2CCC2)O[C@H]1CO	27*	0
COc1ccc(C#Cc2ccc3c(c2)[C@H]2[C@H](CCN2S(=O)(=O)c2ccccc2F)[C@H](CO)N3C)cc1	0	.
CCOC(=O)NC1c2ccccc2Sc2ccc(Cl)cc21 (centres undefined)	.	-1
O=S(=O)(NC1CCN(Cc2ccc(OCCO)cc2)CC1)c1cc(Cl)ccc1Cl	.	37*
CN(C)c1ccc2c(c1)[C@H]1C[C@H](CC(=O)NCCc3ccccc3)O[C@H](CO)[C@H]1O2	18	-11
C[C@@H]1CN([C@H](C)CO)S(=O)(=O)c2ccc(C#CC3CC3)cc2O[C@H]1CN(C)Cc1cccnc1	-1	60*
SMILES	GASC1 inh	IDH1 R132H inh
COCCNC(=O)C[C@@H]1C[C@H]2c3cc(NC(=O)CN(C)C)ccc3O[C@H]2[C@@H](CO)O1	0	0
COc1ccc(NC(=O)CN(c2ccc(Br)c(C)c2)S(C)(=O)=O)cc1Cl	.	-1
CS(=O)(=O)N(CC(=O)NC1CCCC1)c1cc(Cl)c(Cl)cc1Cl	.	0
CCCCCCNC(=O)Nc1ccc(S(=O)(=O)Nc2ccc(CCNCC(O)COc3ccc(O)cc3)cc2)cc1 (centres undefined)	.	1
CN(C)c1ccc2c(c1)[C@H]1C[C@@H](CC(=O)N3CCc4ccccc4C3)O[C@@H](CO)[C@H]1O2	5	-2
COc1cccc(-c2cn(CC[C@@H]3CC[C@H](NC(=O)CC4CC4)[C@@H](CO)O3)nn2)c1	55*	7
COCCCN1C(=O)c2oc3ccc(Br)cc3c(=O)c2C1c1cccc([N+](=O)[O-])c1 (centres undefined)	.	2
COc1cccc(NC(=O)N[C@@H]2C=C[C@@H](CC(=O)N3CCCCC3)O[C@@H]2CO)c1	34*	.
CC(/C=C/C(=O)NO)=C\c1ccccc1OC[C@@H]1[C@H]2C[C@H]3c4[nH]c5ccccc5c4CCN3C[C@@H]2CC[C@@H]1O	.	74*
CCCNC(=O)C[C@@H]1C[C@H]2c3cc(N(C)C)ccc3O[C@H]2[C@@H](CO)O1	28*	-3
Cc1cccc(C)c1Nc1c(-c2ccsc2)nc2sccn12	.	0
CCCNC(=O)Nc1ccc2c(c1)OC[C@H](C)N(C(=O)C1CCC1)C[C@@H](C)[C@@H](OC)CN(C)C2=O	0	0
C[C@H]1CN([C@@H](C)CO)S(=O)(=O)c2ccc(-c3cncnc3)cc2O[C@@H]1CN(C)C(=O)C1CCCCC1	35*	.
O=C(O)C[C@@H]1C[C@H]2c3cc(NC(=O)Nc4ccc(C(F)(F)F)cc4)ccc3O[C@H]2[C@@H](CO)O1	-1	0
Cc1ccc(S(=O)(=O)N[C@H]2CC[C@H](CCNC(=O)C3CCCCC3)O[C@H]2CO)cc1	72*	67*
Cc1ccc(-c2ccc3c(c2)O[C@@H](CN(C)Cc2ccncc2)[C@H](C)CN([C@@H](C)CO)S3(=O)=O)cc1	1	0
O=C(CSC1=NCCN1)C1COc2ccccc2O1 (centres undefined)	.	39*
COc1cccc(-c2cn(CC[C@H]3CC[C@H](NC(=O)CC4CC4)[C@H](CO)O3)nn2)c1	0	0
O=C(O)C[C@@H]1C[C@@H]2c3cc(NC(=O)Nc4ccc(C(F)(F)F)cc4)ccc3O[C@@H]2[C@@H](CO)O1	34*	50*
CC(=O)Nc1ccc(Br)cc1-c1nc2ccccc2[nH]c1=O	.	0
C[C@@H]1CCCCO[C@H](CN(C)Cc2ccncc2)[C@H](C)CN([C@@H](C)CO)C(=O)c2cc(NC(=O)CCC(F)(F)F)ccc2O1	34*	75*
COc1ccccc1CCNC(=O)c1cc(-c2ccc(C)o2)nc2ccccc12	.	0
CN(C)c1ccc2c(c1)[C@@H]1C[C@@H](CC(=O)NCC3CC3)O[C@@H](CO)[C@@H]1O2	32*	-12
CC(C)(C)c1ccc(-c2ncon2)cc1Cn1nnc(-c2cccc(C(F)(F)F)c2)n1	.	-1
O=C1C=CC(O)(/C=C/C(=O)O[C@@H]2[C@@H](O)[C@H](Oc3ccc(O)cc3)O[C@H](CO)[C@H]2O)C=C1	.	0
CN(C)c1ccc2c(c1)[C@H]1C[C@H](CC(=O)N3CCCCC3)O[C@@H](CO)[C@H]1O2	30*	.
O=C(Cc1ccccc1[N+](=O)[O-])Nc1ccccc1C(=O)NC1CCCCC1	.	0
O=C(CSc1nc2ccccc2c(=O)n1-c1ccc(Cl)cc1)Nc1cccc(Cl)c1	.	0
COc1ccccc1C(=O)Nc1ccc2c(c1)OC[C@H](C)NC[C@@H](C)[C@@H](OC)CN(C)C2=O	68*	?
O=C(Nc1ccc(Cl)cc1)NC(Cc1ccccc1)C(=O)O (centres undefined)	.	0

High-throughput results as filed in PubChem BioAssay.
